High-throughput results as filed in PubChem.
Most compounds without a hit are left out; they make up all but 1.7% or so of the library.
SUMO1 PPI mod: alters human SUMO1 binding to SIM partners; P63165; SUMO1 binding to a labelled peptide, TR-FRET, 1 h; inhibition, % at 20 µM; actives 0.33% (n = 360,000); in the data active = inhibition above about 37%
Target sequence (P63165 whole entry, looked up): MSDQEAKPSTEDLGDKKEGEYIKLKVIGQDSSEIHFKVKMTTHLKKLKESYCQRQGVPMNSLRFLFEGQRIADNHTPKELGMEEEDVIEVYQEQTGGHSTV
DNMT1 inh: inhibitors of human DNMT1. DNMT1 molecular beacon, Hinp1I cleavage, fluorescence. inhibition (reported as % activation of signal), % at 10 µM. actives 0.83% (n = 360,000). AID 588458; in the data active = inhibition above about 50%
STEP inh: blocks human striatal-enriched tyrosine phosphatase. P54829. inhibition, % at 20 µM. AID 588621. actives 0.25% (n = 360,000). recombinant STEP, OMFP fluorogenic substrate, fluorescence;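 active = inhibition at 20 µM, scaled per plate between control wells, above about 37%, limit read from the data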;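 note: 0% = DMSO with enzyme and substrate and 100% = substrate only without enzyme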
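System: isolated STEP enzyme; schedule: 20 min enzyme reaction at room temperature, protected from light; medium: Bis-Tris buffer pH 6.0, 2.5 mM DTT, 0.005% Tween 20; signal: fluorescence, 480/540 nm; dosing: single compound dose of 20 µM, 1% DMSO final; also added: OMFP substrate, 25 µM final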
Scp1 inh: inhibitors of human Scp-1 phosphatase; inhibition, % at 20 µM; Recombinant Scp1, phosphopeptide, malachite green phosphate absorbance; Q9GZU7; actives 0.88% (n = 340,000);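 active = inhibition above about 50% at 20 µM, limit read from the data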;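 note: plate controls were DMSO wells with enzyme for no effect and wells lacking enzyme for full effect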
Target sequence (Q9GZU7 76-261 limits assumed): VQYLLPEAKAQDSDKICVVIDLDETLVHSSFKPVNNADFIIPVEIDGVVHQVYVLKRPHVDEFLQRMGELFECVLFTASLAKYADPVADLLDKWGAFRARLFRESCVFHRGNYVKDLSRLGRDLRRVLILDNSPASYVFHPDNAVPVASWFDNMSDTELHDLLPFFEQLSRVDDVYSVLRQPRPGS
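Test system: SCP-1 phosphatase catalytic domain, residues 76-261 | Compound dosing: One concentration, 20 µM, with 1.0% DMSO | Schedule: 45 min room-temperature reaction, 5 min colour, 30 min stabiliser | Detection: Absorbance at 630 nm | Read-out basis: % inhibition of SCP-1 phosphate liberation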
LMPTP block: blocks human LMPTP phosphatase | inhibition, % at 20 µM | AID 651560 | recombinant LMPTP-A, OMFP fluorogenic substrate, fluorescence intensity | actives 0.22% (n = 360,000);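 active = compounds that cut the enzyme signal by at least half of the control window in the single-dose screen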;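 note: plate controls were DMSO wells with enzyme plus substrate for no effect and substrate without enzyme for full effect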
Target sequence (P24666 whole entry, looked up): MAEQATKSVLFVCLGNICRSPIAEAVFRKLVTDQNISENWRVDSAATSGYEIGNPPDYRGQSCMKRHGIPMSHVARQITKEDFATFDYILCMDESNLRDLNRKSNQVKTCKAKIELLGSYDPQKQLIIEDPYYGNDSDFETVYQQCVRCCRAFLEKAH
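Test system – LMPTP-A enzyme · Amount – LMPTP-A at 0.625 nM final in the reaction · Buffer or medium – Bis-Tris pH 6.0, DTT, detergent · Reagent – OMFP 400 µM · Doses – single 20 µM dose · Schedule – reaction 50 min, room temperature, dark · Detection – fluorescence intensity of OMFP turnover product · Evaluation – percent inhibition versus substrate-only and uninhibited controls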
Numbers without * were called inactive; . = no result given; ! = a repeat was not active.

SMILES	SUMO1 PPI mod	DNMT1 inh	STEP inh	Scp1 inh	LMPTP block
Cc1cc(C)cc(-n2c3ccc(NC(=S)NC4CCCCC4)cc3c(=O)n2C)c1	4.6	-13.7	1.6	.	1.9
C#CCOCCOCCOCCNc1nc(N2CCN(C(=O)CCCCCCCCCCNC(=O)[C@H]([C@@H](C)CC)n3cc(CCCCN=C(N)N)nn3)CC2)nc(N2CCN(C(=O)CCCCCCCCCCNC(=O)[C@H](CCCCN)n3cc(C)nn3)CC2)n1	.	.	.	39.6	.
O=C1C(=Cc2cn(-c3ccccc3)nc2-c2ccc(OCc3ccccc3)cc2)SC(=S)N1CCS(=O)(=O)O	90.5*	-58.6	10.1	.	87.5*
CC(=O)Nc1sc2c(c1C#N)CCN(Cc1ccccc1)C2	4.2	1.0	3.1	-4.8	-1.6
O=C(O)CN1C(=O)/C(=C\c2cc(Br)ccc2OCc2ccc([N+](=O)[O-])cc2)SC1=S	25.3	55.7*	24.3	49.7	25.6
O=C(Nc1nc2ccsc2c(=O)s1)c1ccco1	39.2*	44.1	7.7	53.9*	-0.1
Cc1cccc(C(=O)OCC(=O)N2CC(C)OC(C)C2)c1C (centres undefined)	-5.5	1.0	-0.3	0.7	-1.2
CS(=O)(=O)c1ccc(C(=O)N2CCN(C(=O)c3ccco3)CC2)cc1	2.8	6.6	-1.2	36.2	-2.4
Cc1ccc2nc3c(cc(C(=O)NCc4ccccc4)c(=N)n3CCCn3ccnc3)c(=O)n2c1	-24.1	12.8	-0.1	2.5	56.6*
CCC1(C)Cc2c(sc(NC(=S)NC(=O)c3ccccc3)c2C#N)CO1 (centres undefined)	-5.1	-5.0	0.9	-3.1	51.9*
Cc1cc2c(cc(C(=O)OC(C)C(=O)NCc3ccc(F)cc3)n2C)o1 (centres undefined)	-16.3	-2.2	-1.0	-10.2	-0.1
COc1cccc2oc3cc(C#Cc4ccccn4)ccc3c(=O)c12	.	.	.	59.4*	.
Cc1cc2nc3s/c(=C/c4ccc(-c5ccccc5C(=O)O)o4)c(=O)n3c2cc1C	16.1	45.3	24.0	97.8*	7.5
COc1ccc(C)cc1Nc1n[n+](-c2ccccc2)c(-c2ccc(N(C)C)cc2)s1	-44.0	60.0*	-1.3	13.6	6.1
CCN(CC)CCOC(=O)c1ccc(N/C=C(/C#N)c2nc(-c3ccc(OC)cc3)cs2)cc1	81.3*	36.3	11.0	11.2	4.5
CCc1ccc(C(=O)NNC(=O)c2ccc(=O)n(C)n2)cc1	-3.4	-0.4	-0.6	-4.7	0.4
CCc1ccc(Nc2n[n+](-c3ccccc3)c(-c3ccc(N(CC)CC)cc3)s2)cc1	-70.6	67.7*	-5.2	9.3	4.2
Cc1ccc(NS(=O)(=O)c2ccc3c(c2)NC(=O)C(C)C(=O)N3)c(Cl)c1 (centres undefined)	-0.9	3.9	0.6	-9.2	-1.6
COc1ccc(CCNC(=O)c2cc3c(=O)n4cccc(C)c4nc3s2)cc1OC	40.0*	0.6	0.4	-5.8	1.2
O=C(Nc1nc(-c2ccccc2)cs1)C1CCCN(S(=O)(=O)c2ccccc2)C1 (centres undefined)	42.3*	-6.8	-0.1	-23.4	3.8
O=C1/C(=C/C=C/c2ccco2)SC(=S)N1c1ccc(O)cc1	60.0*	93.5*	16.0	59.4*	58.1*
O=c1[nH]cnc2c1ncn2C1CCC(CO)O1 (centres undefined)	0.6	5.7	-2.4	.	-1.5
O=C(O)c1ccc(NC2=C/C(=N/S(=O)(=O)c3cccs3)c3ccccc3C2=O)cc1	65.3*	97.2*	4.6	.	8.6
COc1ccc(Nc2nc(N)nc(CSC(=S)N3CCN(C)CC3)n2)cc1	50.3*	1.1	0.6	-6.0	-0.6
COc1ccc(NC(=O)Nc2cc3oc4ccccc4c3cc2OC)cc1	58.6*	2.8	-4.9	-7.6	1.2
SMILES	SUMO1 PPI mod	DNMT1 inh	STEP inh	Scp1 inh	LMPTP block
COc1ccc(NC(=O)Nc2nnc([C@H]3C[C@H](O)[C@@H](CO)O3)s2)cc1	1.8	1.6	-0.4	.	-1.2
Cc1ccc2c(N)c(C)ccc2c1	-18.3	-9.0	-1.7	-8.5	-0.6
O=C(NCc1ccccc1Br)C1CCCO1 (centres undefined)	3.3	-1.3	-1.5	-2.0	-0.7
Cc1cc(N2CCN(c3ccc(C(F)(F)F)cc3[N+](=O)[O-])CC2)c2ccccc2n1	-23.1	-3.2	4.8	3.6	44.9
Cc1ccc(NC(=O)c2nc[nH]c2C(=O)NCCCCCCNC(=O)c2[nH]cnc2C(=O)Nc2ccc(C)cc2)cc1	3.3	28.0	-3.6	-14.5	0.7
CCCc1cc(=O)oc2cc(C)cc(OCc3nn[nH]n3)c12	4.6	0.2	-17.2	-0.4	-1.8
O=C1c2cccc3cccc(c23)C(=O)N1c1nccs1	-15.0	20.8	-2.7	-3.4	-2.3
